Data: ChEMBL document CHEMBL4145692, “Discovery of a Locally and Orally Active CXCL12 Neutraligand (LIT-927) with Anti-inflammatory Effect in a Murine Model of Allergic Airway Hypereosinophilia” (J Med Chem, 2018)
pKd: −log10 of the molar value. The source made the active and inactive calls. The rule behind the calls is not given here.

Tests used:
[1] = tested on: Mus musculus; test: Inhibition of eosinophil infiltration in Balb/c mouse model of 8 day model of allergic eosinophilic airway inflammation dosed intranasally 2 hrs before ovalbumin challenge by hemocytometry; type: functional, organism-based
In short: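 Same intranasal OVA model with dose-response treatment in PBS/Cdx 10% given 2 h before each challenge. Percent inhibition of BAL eosinophil recruitment; mean ± SEM, n=6/group.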

[2] = Stability in presence of GSH assessed as Michael acceptor reactivity by measuring GSH adduct formation after 2 hrs at 37 degC by LC-MS/MS method; type: physicochemical
In short: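 Compound 200 μM with 500 μM reduced GSH in methanol/50 mM carbonate buffer pH 8. Aliquots taken at 1 min and 2 h, diluted 1/40, and analysed by LC-MS/MS for GSH-conjugate formation.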

[3] = molecular target: Stromal cell-derived factor 1 (Homo sapiens, UniProt P48061); test: Binding affinity to CXCL12 (unknown origin) assessed as changes in tryptophan fluorescence intensity
Stromal cell-derived factor 1, sequence (P48061 whole entry): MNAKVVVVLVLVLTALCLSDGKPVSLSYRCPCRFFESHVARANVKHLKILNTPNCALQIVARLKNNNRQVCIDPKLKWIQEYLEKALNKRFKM
In short: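 Intrinsic Trp fluorescence of CXCL12 (2 μM in Hepes buffer), excitation 285 nm, emission 340 nm, titrated with increasing compound. Kd obtained by fitting a 1:1 binding quadratic model with chemokine fixed at 2 μM. Mean ± SD of three independent experiments.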

[4] = tested on: Mus musculus; test: Anti-inflammatory activity in Balb/c mouse model of hypereosinophilia assessed as inhibition of eosinophil infiltration at 350 umol/kg, ip dosed 2 hrs before allergen challenge; type: functional
In short: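 Balb/c mice sensitized with OVA/alum i.p. and challenged intranasally with OVA on 3 consecutive days. Compounds given i.p. 2 h before each challenge: neutraligands 350 μmol/kg in PBS/CMC 1%, AMD3100 12.6 μmol/kg, dexamethasone 2.5 μmol/kg. BAL 24 h after the last challenge; absolute eosinophil counts; mean ± SEM, n=6/group.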

[5] = tested on: Mus musculus; test: Toxicity in Balb/c mouse model of hypereosinophilia assessed as reduction in body weight at 350 umol/kg, ip dosed daily 2 hrs before allergen challenge for 3 days and measured 24 hrs after last dose; type: organism-based; parameters: scale not given: the % may be the effect or the level left; conditions: in vivo
In short: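 Same OVA model with i.p. dosing 2 h before each of the three challenges: neutraligands 350 μmol/kg in PBS/CMC 1%, AMD3100 12.6 μmol/kg, dexamethasone 2.5 μmol/kg. Body and spleen weight loss recorded 24 h after three daily administrations; n=6/group.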

[6] = tested on: Mus musculus; test: Toxicity in Balb/c mouse model of hypereosinophilia assessed as toxic signs at 350 umol/kg, ip dosed daily 2 hrs before allergen challenge for 10 days and measured 24 hrs after last dose; type: organism-based; conditions: in vivo
In short: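 Mice given 10 daily administrations at 350 μmol/kg. Monitored for weight loss and for signs of toxicity, including prostration and bristly hair.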

[7] = tested on: Mus musculus; test: Toxicity in Balb/c mouse model of hypereosinophilia assessed as induction of kidney lesions at 350 umol/kg, ip dosed daily 2 hrs before allergen challenge for […] and measured 24 hrs after last dose by Gomori's trichrome staining based histological analysis; type: organism-based; conditions: in vivo
[8] = tested on: Mus musculus; test: Anti-asthma activity in Balb/c mouse model of mouse model of hypereosinophilia assessed as inhibition of eosinophil recruitment at 1400 umol/kg, po dosed intranasally 2 hrs before ovalbumin challenge by hemocytometry; type: functional; conditions: in the assay text read “po dosed” for “po dosed intranasally”
In short: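 OVA-sensitized 9-week-old male Balb/c mice (50 μg OVA on 2 mg alum i.p., days 0–2; intranasal OVA 10 μg, days 5–7). Compound at 1400 μmol/kg in PBS/MC 0.5%/Tween 80 0.05% given by gavage 2 h before each challenge. BAL 24 h after the last challenge; eosinophils counted by hemocytometer and Diff-Quick cytospin (≥400 cells); n=6/group.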

[9] = molecular target: T1, C-C motif chemokine 17 (Homo sapiens) (UniProt Q92583); test: Binding affinity to CCL17 (unknown origin) assessed as inhibition of CCL17-induced increase in intracellular calcium level in EGFP-tagged CCR4 expressing HEK cells at 10 uM
T1 sequence (whole entry): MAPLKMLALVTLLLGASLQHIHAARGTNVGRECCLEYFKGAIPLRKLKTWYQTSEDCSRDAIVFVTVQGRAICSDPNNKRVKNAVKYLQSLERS

[10] = molecular target: T2, C-C motif chemokine 22 (Homo sapiens) (UniProt O00626); test: Binding affinity to CCL22 (unknown origin) assessed as inhibition of CCL22-induced increase in intracellular calcium level in EGFP-tagged CCR4 expressing HEK cells at 10 uM
T2 sequence (whole entry): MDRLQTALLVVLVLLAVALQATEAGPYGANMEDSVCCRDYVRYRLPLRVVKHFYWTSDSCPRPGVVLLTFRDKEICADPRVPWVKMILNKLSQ

IC50 [1]: 310 nmol/kg
Stability [2]: Stable
pKd [3]: 6.11
inhibition [9]: inactive
inhibition [10]: inactive
SMILES: COc1cc(-c2cc(-c3ccc(Cl)cc3)nc(=O)[nH]2)ccc1O
inhibition in vivo at 350 µmol/kg [4]: 55%
Activity [5]: 0%
Activity [6]: Non-Toxic
Activity [7]: Non-Toxic
inhibition in vivo at 1400 µmol/kg [8]: 62%
